# ChEMBL document CHEMBL4014344, “Discovery of the Soluble Guanylate Cyclase Stimulator Vericiguat (BAY 1021189) for the Treatment of Chronic Heart Failure” (J Med Chem, 2017)
# pIC50: −log10 of the molar value. The source made the active and inactive calls. The calls are words filed in the database; no cut-off is given here.
# Experiments:
# Rattus norvegicus [1] = test: Antihypertensive activity in L-NAME-treated renin transgenic rat co-expressing RenTG(mRRen2)27 assessed as reduction in Kim-1 expression at 3 to 10 mg/kg administered qd via oral gavage up to 21 days; assay type: functional, organism-based
# How it was run: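 Male RenTG(mRRen2)27 rats, 8 weeks old, given L-NAME in drinking water (50 mg/L) throughout. Randomised to placebo (2 mL/kg qd, n = 20) or 3 and 10 mg/kg/day po by gavage qd (n = 15 per group). Tail-cuff blood pressure on day 0, 7, 14 and 21. Plasma taken at day 22 end. Unpaired t test, mean ± SEM.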
# [2] = Volume of distribution at steady state in iv dosed Beagle dog after 24 hrs by LC-MS analysis; assay type: ADME, organism-based, Canis lupus familiaris; conditions: in vivo, read-out: Vdss
# How it was run: (§1)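 Male Wistar rats and female beagle dogs. iv in plasma/DMSO (rat) or H2O/PEG 400/EtOH (dog). Oral gavage in H2O/PEG 400/EtOH for both. Rats jugular-catheterised ≥1 d before dosing. Usually >10 blood samples, at least two after 24 h. Plasma quantified by LC-MS with internal standard. CL, t1/2, Vss and F calculated from plasma curves. Blood clearance via blood/plasma ratio (20 min blood incubation).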
# Saphenous artery [3] = test: Vasorelaxant activity in nirate-tolerant Chinchilla rabbit saphenous artery ring administered at the beginning of the last resting period of 28 mins in presence of sorbide dinitrate; assay type: functional; conditions: Oryctolagus cuniculus
# [4] = Inhibition of phenylephrine-induced contractions in dog femoral vein after 15 to 20 mins post phenylephrine-induced contraction; assay type: functional, tissue-based, Canis lupus familiaris
# Rattus norvegicus [5] = test: Effect on mortality in L-NAME-treated renin transgenic rat co-expressing RenTG(mRRen2)27 assessed as survival rate at 3 mg/kg administered qd via oral gavage up to 21 days (reference value: 25%); assay type: functional; conditions: 504 h
# [6] = Terminal half life in iv dosed Wistar rat blood after 24 hrs by LC-MS analysis; assay type: ADME, organism-based; conditions: whole blood, read-out: beta t1/2 (converted); how it was run: as §1
# [7] = Drug metabolism in human hepatocytes assessed as CYP-mediated (2S,3S,4S,5R,6R)-6-(6-amino-2-(5-fluoro-1-(2-fluorobenzyl)-1H-pyrazolo[3,4-b]pyridin-3-yl)-5-(methoxycarbonylamino)pyrimidin-4-ylamino)-3,4,5-trihydroxytetrahydro-2H-pyran-2-carboxylic acid metabolite formation; assay type: ADME, cell-based
# Cytochrome P450 1A2 = biological target: T1, Cytochrome P450 1A2 (Homo sapiens, UniProt P05177); test: Inhibition of human liver microsomes CYP1A2 using phenacetin as substrate; assay type: ADME
# T1 sequence (P05177 whole entry): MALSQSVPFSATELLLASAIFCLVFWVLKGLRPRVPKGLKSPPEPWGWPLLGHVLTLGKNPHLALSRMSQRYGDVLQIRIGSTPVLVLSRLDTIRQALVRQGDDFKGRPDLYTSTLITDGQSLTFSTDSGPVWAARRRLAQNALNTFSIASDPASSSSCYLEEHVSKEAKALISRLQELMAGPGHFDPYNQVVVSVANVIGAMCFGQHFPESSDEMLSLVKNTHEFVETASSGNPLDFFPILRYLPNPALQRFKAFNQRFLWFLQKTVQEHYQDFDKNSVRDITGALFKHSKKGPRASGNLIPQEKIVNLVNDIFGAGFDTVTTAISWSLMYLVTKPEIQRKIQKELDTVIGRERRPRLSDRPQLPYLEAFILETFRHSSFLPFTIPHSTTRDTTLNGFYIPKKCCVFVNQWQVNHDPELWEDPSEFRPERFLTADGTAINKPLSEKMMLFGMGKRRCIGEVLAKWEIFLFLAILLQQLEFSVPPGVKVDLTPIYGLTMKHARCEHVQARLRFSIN
# Saphenous artery [8] = test: Inhibition of phenylephrine-induced contractions in Chinchilla rabbit saphenous artery rings administered at the beginning of the last resting period of 28 mins; assay type: functional; conditions: Oryctolagus cuniculus
# Saphenous artery [9] = test: Vasorelaxant activity in normal Chinchilla rabbit saphenous artery ring administered at the beginning of the last resting period of 28 mins; assay type: functional; conditions: Oryctolagus cuniculus
# Homo sapiens = species on record: Homo sapiens; test: Stimulation of sGC (unknown origin) using alpha-[32P]-GTP as substrate assessed as increase in [32P]-cGMP formation at 100 uM in presence of sGC inhibitor ODQ
# How it was run: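 Purified recombinant sGC (0.2 μg/mL) assayed by [32P]-cGMP formation from α-[32P]-GTP, with 200 μM GTP, 3 mM Mn2+/Mg2+ and 1 mM cGMP. Substrate turnover kept <10%. DMSO ≤1% (v/v). ODQ present. Activity expressed as x-fold over basal. Duplicates, repeated five times.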
# Heart [10] = test: Cardiotoxicity in Wistar rat assessed as effect on left ventricular diastolic pressure administered for 20 mins; assay type: toxicity, tissue-based
# How it was run: (§2)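 Male Wistar rats (200−250 g) anesthetized with Narcoren 100 mg/kg ip. Excised heart Langendorff-perfused at constant flow 10 mL/min with Krebs−Henseleit buffer gassed with 95% O2/5% CO2. Values expressed as relative change from baseline before compound application.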
# Artery = test: Inhibition of U46619-induced contractions in porcine coronary artery rings; assay type: functional; conditions: Sus scrofa
# Heart [11] = test: Cardiotoxicity in Wistar rat assessed as effect on heart rate administered for 20 mins; assay type: toxicity, tissue-based; how it was run: as §2
# Cytochrome P450 2D6 = Cytochrome P450 2D6 (Homo sapiens, UniProt P10635); test: Inhibition of human liver microsomes CYP2D6 using dextromethorphan as substrate; assay type: ADME
# [12] = Drug metabolism in human hepatocytes assessed as CYP-mediated methyl 4,6-diamino-2-(5-fluoro-1H-pyrazolo[3,4-b]pyridin-3-yl)pyrimidin-5-ylcarbamate metabolite formation; assay type: ADME, cell-based
# Cytochrome P450 2C9 = Cytochrome P450 2C9 (Homo sapiens, UniProt P11712); test: Inhibition of human liver microsomes CYP2C9 using diclofenac as substrate; assay type: ADME
# [13] = Volume of distribution at steady state in iv dosed Wistar rat after 24 hrs by LC-MS analysis; assay type: ADME, organism-based; conditions: in vivo, read-out: Vdss; how it was run: as §1
# Rattus norvegicus [14] = test: Antihypertensive activity in L-NAME-treated renin transgenic rat co-expressing RenTG(mRRen2)27 assessed as reduction in heart hypertrophy in left ventricle administered qd via oral gavage up to 21 days; assay type: functional
# How it was run: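 Renin transgenic RenTG(mRRen2)27 male rats, 8 weeks old, on L-NAME drinking water (50 mg/L). Dosed by gavage qd with placebo (n = 20) or 3 or 10 mg/kg/day (n = 15 each). At day 22 animals were anesthetized and sacrificed, and left and right ventricles were dissected and weighed for hypertrophy. Unpaired t test versus placebo.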
# Chain of Cytochrome P450 2D6 (P10635 whole entry): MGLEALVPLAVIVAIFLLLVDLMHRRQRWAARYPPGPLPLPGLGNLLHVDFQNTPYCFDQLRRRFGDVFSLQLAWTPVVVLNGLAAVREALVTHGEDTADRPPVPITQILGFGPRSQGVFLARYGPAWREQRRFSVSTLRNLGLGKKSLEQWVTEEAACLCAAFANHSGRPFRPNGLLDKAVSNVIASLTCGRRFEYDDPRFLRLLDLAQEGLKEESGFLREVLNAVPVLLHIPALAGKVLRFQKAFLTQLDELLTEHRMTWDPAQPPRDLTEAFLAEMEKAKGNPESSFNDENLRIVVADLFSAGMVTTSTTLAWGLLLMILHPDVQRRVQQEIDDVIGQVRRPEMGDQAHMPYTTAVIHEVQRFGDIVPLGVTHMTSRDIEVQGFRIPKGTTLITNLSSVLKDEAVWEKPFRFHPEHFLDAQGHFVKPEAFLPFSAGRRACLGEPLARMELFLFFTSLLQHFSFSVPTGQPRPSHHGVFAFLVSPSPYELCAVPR
# Chain of Cytochrome P450 2C9 (P11712 whole entry): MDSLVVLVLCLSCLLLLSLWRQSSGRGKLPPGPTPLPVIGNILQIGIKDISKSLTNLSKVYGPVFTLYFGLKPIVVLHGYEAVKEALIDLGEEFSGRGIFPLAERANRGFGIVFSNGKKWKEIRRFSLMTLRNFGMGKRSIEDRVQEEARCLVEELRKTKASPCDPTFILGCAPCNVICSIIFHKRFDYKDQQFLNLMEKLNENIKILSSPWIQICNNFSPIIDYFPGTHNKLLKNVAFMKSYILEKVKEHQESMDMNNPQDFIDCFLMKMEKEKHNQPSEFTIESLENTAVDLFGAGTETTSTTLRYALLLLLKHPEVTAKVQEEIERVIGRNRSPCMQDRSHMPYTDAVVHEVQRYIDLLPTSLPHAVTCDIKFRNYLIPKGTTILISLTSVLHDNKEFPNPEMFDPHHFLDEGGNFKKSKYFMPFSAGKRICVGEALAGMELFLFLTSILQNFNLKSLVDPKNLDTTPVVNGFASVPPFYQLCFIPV
smiles,measurement,setting,value
COC(=O)Nc1c(N)nc(-c2nn(Cc3ccccc3F)c3ncc(F)cc23)nc1N [VERICIGUAT],Activity,Rattus norvegicus [1],Active
same,Vd,[2],1.4 L/kg
same,pIC50,Saphenous artery [3],8.24
same,pIC50,[4],5.51
same,survival at 3 mg/kg,Rattus norvegicus [5],70%
same,half-life,[6],3.4 h
same,Drug metabolism,[7],Metabolite_Detected
same,pIC50,Cytochrome P450 1A2,< 4.30
same,pIC50,Saphenous artery [8],6.10
same,pIC50,Saphenous artery [9],8.25
same,Activity,Homo sapiens,inactive
same,Activity,Heart [10],Non-Toxic
same,pIC50,Artery,6.02
same,Activity,Heart [11],Non-Toxic
same,pIC50,Cytochrome P450 2D6,< 4.30
same,Drug metabolism,[12],Metabolite_Detected
same,pIC50,Cytochrome P450 2C9,< 4.30
same,Vd,[13],1 L/kg
same,Activity,Rattus norvegicus [14],Dose-dependent effect
